Screening results: PubChem, several laboratories
Compounds with a hit are over-represented: about 1.2% of the library has one in this group of screens.
TbHK1 inh – T. brucei hexokinase 1 inhibition | recombinant TbHK1, G6PDH-coupled NADH A340 | inhibition, % at 10 µM | 220,000 compounds, 0.11% hits;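 active = inhibition of 50% or more in the single-dose primary screen; inactive = inhibition below 50%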
HSV augment – increases HSV replication in cells. 220,000 compounds, 0.005% hits. AID 1956. maximum fold increase. HSV replication augmentation in cells, fold increase; in the data active = maximum fold increase above about 1.5; tested in PC3 cells
Autophagy HCS – autophagy modulation, high-content screen; MEF GFP-LC3 puncta imaging; test concentration mostly 10 µM; AID 463193; calls only at 10 µM (by protocol); 190,000 compounds, 0.98% hits;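 active = percentage of spot-positive cells more than 3 SD above its plate mean, without a fluorescence outlier flag or 80% toxicity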;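 also: spot-positive cell cutoff set from DMSO-treated cells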
PERK inh – inhibitors of human PERK kinase; Q9NZJ5; CHO PERK-DD fusion, SEAP luminescence translation reporter; inhibition, % at 5.6 µM; 220,000 compounds, 0.17% hits; AID 1416;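 active = inhibition above the mean inhibition of all tested compounds plus 3 SD, set separately per screening campaign, cut at about 2.9% in these data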;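 also: PERK kinase domain activated by AP20187 dimerizer at 100 nM; 0% = DMSO with dimerizer and 100% = rapamycin at 8.4 µM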
Target sequence (Q9NZJ5 whole entry, looked up, the tested form may be a part): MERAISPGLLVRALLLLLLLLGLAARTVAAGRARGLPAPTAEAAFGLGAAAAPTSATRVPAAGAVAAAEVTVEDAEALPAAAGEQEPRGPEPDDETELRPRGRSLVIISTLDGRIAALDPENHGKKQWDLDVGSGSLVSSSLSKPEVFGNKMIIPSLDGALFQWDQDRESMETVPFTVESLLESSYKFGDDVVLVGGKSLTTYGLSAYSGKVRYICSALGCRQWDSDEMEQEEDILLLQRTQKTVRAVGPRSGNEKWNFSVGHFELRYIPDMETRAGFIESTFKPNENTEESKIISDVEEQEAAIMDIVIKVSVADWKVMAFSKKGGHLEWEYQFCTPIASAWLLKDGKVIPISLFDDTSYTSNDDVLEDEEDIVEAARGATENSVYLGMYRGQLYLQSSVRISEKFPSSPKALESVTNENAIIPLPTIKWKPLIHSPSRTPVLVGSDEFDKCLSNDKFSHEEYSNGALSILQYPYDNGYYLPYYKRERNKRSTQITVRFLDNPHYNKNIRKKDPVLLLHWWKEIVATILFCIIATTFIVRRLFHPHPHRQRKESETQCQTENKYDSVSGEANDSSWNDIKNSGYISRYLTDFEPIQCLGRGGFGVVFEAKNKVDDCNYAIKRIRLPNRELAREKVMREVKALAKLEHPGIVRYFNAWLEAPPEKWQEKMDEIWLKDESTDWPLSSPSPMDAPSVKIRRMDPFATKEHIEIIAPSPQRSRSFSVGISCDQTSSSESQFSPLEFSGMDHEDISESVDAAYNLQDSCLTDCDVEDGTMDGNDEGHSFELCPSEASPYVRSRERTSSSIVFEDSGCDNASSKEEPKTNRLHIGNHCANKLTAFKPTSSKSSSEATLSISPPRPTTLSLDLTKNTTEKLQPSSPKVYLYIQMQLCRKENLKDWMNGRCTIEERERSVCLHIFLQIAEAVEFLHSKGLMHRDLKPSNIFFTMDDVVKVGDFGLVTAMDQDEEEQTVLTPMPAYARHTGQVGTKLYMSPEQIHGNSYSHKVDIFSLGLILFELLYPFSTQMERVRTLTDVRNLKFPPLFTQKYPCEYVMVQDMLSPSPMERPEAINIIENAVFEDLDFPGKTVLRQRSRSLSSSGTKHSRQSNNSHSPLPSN
Dynein cargo inh – dynein cargo transport inhibition; 3617.4 mouse cells, GR-EGFP nuclear translocation imaging; test concentration mostly 20 µM; stimulated with dexamethasone, 1 µM; hits give low values; z-score, hits read low; 220,000 compounds, 0.47% hits;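 active = plate z-score of nuclear minus cytoplasmic receptor signal below a set negative limit, without overly bright fluorescence or cell loss, cut at about -3.5 in these data, passing the limit was not always enough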;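 also: z-score of nuclear minus cytoplasmic ring GR-EGFP intensity difference per well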
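Buffer or medium: tetracycline-free induction medium containing charcoal-stripped FBS / Reagent: dexamethasone agonist, 1.0 µM final, for 30 min / Technique: automated 10x imaging of fixed Hoechst-stained cells / Times: induction 48 h, compound 1 h, agonist 30 min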
HKDC1 inh – blocks human hexokinase HKDC1 activity; recombinant HKDC1, G6PDH/diaphorase resazurin coupled fluorescence; inhibition, % at 20 µM; 340,000 compounds, 0.16% hits; AID 493160;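 active = inhibition above about 35% when tested at 20 µM, limit read from the data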;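 also: plate controls were DMSO wells with enzyme for no effect and DMSO wells lacking enzyme for full effect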
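Material – in-house recombinant HK5 (HKDC1) enzyme · Quantity – HKDC1 at 5 µg/mL · Buffer or medium – pH 8.0 Tris buffer with 10 mM MgCl2 · Reagent – glucose with 1 mM ATP · Dosing – single 20 µM dose · Times – reaction time 90 min, room temperature, protected from light · Technique – resorufin fluorescence at 613 nm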
HKDC1 act conf2 – confirmation of human HKDC1 activators; 740 compounds, 14% hits; inhibition, % at 20 µM; AID 504708; shares compounds with HKDC1 inh; recombinant HKDC1, G6PDH/diaphorase resazurin fluorescence; hits give low values;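 active = inhibition at or below a set negative limit, negative inhibition meaning the enzyme was activated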
Starred values were filed as active, the others as inactive; i = inactive; / = no result shown.

SMILES | TbHK1 inh | HSV augment | Autophagy HCS | PERK inh | Dynein cargo inh | HKDC1 inh | HKDC1 act conf2
CC(C(=O)Nc1ccc(C#N)cc1)N1CCN(C(=O)C2CC2)CC1 (configuration not stated) | / | / | / | / | / | -7 | /
O=C(NCc1ccccn1)c1cc(S(=O)(=O)N2CCN(c3ccccc3)CC2)ccc1Cl | 5 | i | i | 0 | 0.092 | 73* | -3
Cc1ccc(NC(=S)N(CCCN2CCCC2)Cc2cccn2Cc2ccc(Cl)cc2)cc1C | 10 | i | i | 0 | -1.2 | -2 | /
O=C(CCN1C(=O)c2ccc(Br)cc2C1=O)NC1CCCCC1 | / | / | / | / | / | -9 | /
COc1ccc([C@H]2CC(=O)C=C(c3ccc(Oc4ccccc4)cc3)C2)cc1OC | / | / | / | / | / | 4 | /
COCc1cc(SC2CCCCC2)nc(C)n1 | 1 | i | i | 1 | -0.53 | 46* | -28
Oc1ccc2ccccc2c1C=Nc1ccccc1Br | / | / | / | / | / | 38* | 10
S=C(Nc1cccc(Cl)c1Cl)Nn1cnnc1 | 4 | i | i | 1 | 0.27 | -7 | /
Cc1ccc(N=C2CSC(=O)N2)cc1 | -6 | i | i | 1 | -0.61 | -1 | /
O=C1C(SCCO)=C(SCCO)C(=O)c2ccccc21 | / | / | / | / | / | 72* | 84
O=C(Nc1ccc(F)cc1)C(=O)c1c(O)[nH]c2ccc([N+](=O)[O-])cc12 | -41 | i | / | 0 | 0.93 | 42* | -4
CC1=NOC(=O)/C1=C\c1ccc(-c2cc(Cl)ccc2Cl)o1 | 14 | i | i | 0 | -0.018 | 57* | 10
Cc1ccoc1C(=O)N1CCN(C(=O)c2occc2C)CC1 | / | / | / | / | / | 0 | /
COC(=O)CCC(=O)OC1(C)C(=O)C2=CN(Cc3ccccc3)C(c3ccc(OC)cc3)=CC2=C(Br)C1=O (configuration not stated) | / | i | / | / | / | 43* | 13
COc1ccccc1CNC(=O)c1nccnc1CO | / | / | / | / | / | -5 | /
Cc1ccc(S(=O)(=O)/N=C2\C=C(Nc3cccc(C(=O)O)c3)C(=O)c3ccccc32)c(C)c1 | / | / | / | / | / | 39* | 58
NC(=O)[C@H]1CC2(CC(c3cccc(NC(=O)[C@H]4CCC(=O)N4)c3)=NO2)CN1C(=O)c1ccccc1 (some centres not stated) | -10 | i | / | / | -0.45 | 39* | 28
Cc1[nH]c2ccccc2c1C1=CC(=O)C=CC1=O | / | / | / | / | / | 58* | 53
COc1ccccc1OC(C)C(=O)Nc1ccc(S(=O)(=O)N2CCN(C)CC2)cc1 (configuration not stated) | / | / | / | / | / | 1 | /
CCN1C(=O)[C@@H]2[C@@H](c3ccc(SC4CCCCC4)c(OC)c3)N3CCC[C@@]3(C(=O)OC)[C@@H]2C1=O | / | / | / | / | / | -1 | /
CCOc1ccc2c(c1)C(NC(C)=O)C(=O)N2CCN1CCOCC1 (configuration not stated) | / | / | / | / | / | 82* | 61
COc1cc(/C=N/NC(N)=O)cc(Br)c1OCc1ccccc1C | -4 | i | i | 2 | 1.1 | -2 | /
COc1cccc(CNC(=O)c2ccccc2NC(=O)C2=C(C)OCCS2)c1OC | / | / | / | / | / | -7 | /
COc1ccc(N2CC(C(=O)Nc3nnc(SCC(=O)NCC4CCCO4)s3)CC2=O)cc1 (configuration not stated) | / | / | / | / | / | 1 | /
CC(C)NC(=O)N(C)C[C@H]1Oc2ccc(NS(=O)(=O)c3ccccc3)cc2C(=O)N([C@H](C)CO)C[C@@H]1C | / | / | / | / | / | -2 | /
SMILES | TbHK1 inh | HSV augment | Autophagy HCS | PERK inh | Dynein cargo inh | HKDC1 inh | HKDC1 act conf2
NNC(=O)Cn1c(-c2nonc2N)nc2ccccc21 | -6 | i | i | 1 | -0.23 | -1 | /
Cc1ccc(SC(CC(=O)c2ccc(F)cc2)C(=O)O)cc1 (configuration not stated) | / | / | / | / | / | 2 | /
CC(=O)C1=C(c2cccc([N+](=O)[O-])c2)N(C(C)=O)n2c(C)nnc2S1 | 10 | i | i | -1 | -0.41 | -308 | -387*
O=[N+]([O-])c1ccc(Sc2nc3ccccc3o2)c([N+](=O)[O-])c1 | 1 | i | i | 0 | -1.8 | 35* | 30
C=CCc1ccc2oc(C(=O)OCC)cc(=O)c2c1O | 1 | i | / | 2 | -0.32 | 0 | /
CN(C)c1ccc(C=c2c3ccccc3n3c2cc(-c2ccccc2)[n+]3C)cc1 | / | / | / | / | / | 37* | 23
Cc1nn(CC#N)c(=O)n1-c1ccc(C(C)C)cc1 | -7 | i | i | 2 | 0.91 | -2 | /
O=C(O)c1cc(O)c2c(c1)[C@@H]([C@H]1c3cc(C(=O)O)cc(O)c3C(=O)c3c(O[C@@H]4O[C@H](CO)[C@@H](O)[C@H](O)[C@H]4O)cccc31)c1cccc(OC3O[C@H](CO)[C@@H](O)[C@H](O)[C@H]3O)c1C2=O (some centres not stated) | / | / | / | / | / | 83* | 51
Cc1cc(C)n2cc(CSc3nnc(-c4ccccc4)c(-c4ccccc4)n3)nc2n1 | / | / | / | / | / | 38* | 38
